Experimental data taken from ChEMBL document CHEMBL1142960, “Synthesis and structure-activity relationships for 2,4-dinitrobenzamide-5-mustards as prodrugs for the Escherichia coli nfsB nitroreductase in gene therapy” (J Med Chem, 2007).
Converted amounts (≈) assume the structure as drawn.

Tests used:
[1] = test system: V79; experiment: Antiproliferative activity against chinese hamster wild-type V79 NTR-ve cells after 18 hrs; type: functional, cell-based; conditions: Cricetulus griseus, V79, 18 h
[2] = test system: V79; experiment: Selectivity ratio of IC50 for V79 NTR-ve cells to IC50 for V79 NTRpuro cells; type: functional, Cricetulus griseus
[3] = Selectivity ratio of IC50 for Skov3 NTR-ve cells to IC50 for Skov3 NTRneo cells; type: functional, Homo sapiens
[4] = test system: V79; experiment: Antiproliferative activity against chinese hamster V79 NTRpuro cells after 18 hrs; type: functional, cell-based; conditions: Cricetulus griseus, V79, 18 h
[5] = Antiproliferative activity against human Skov3 NTRneo cells after 18 hrs; type: functional, cell-based; conditions: SK-OV-3, 18 h
[6] = test system: EMT6; experiment: Antiproliferative activity against mouse EMT6 NTRpuro cells after 18 hrs; type: functional, cell-based; conditions: EMT6, 18 h
[7] = test system: WiDr; experiment: Selectivity ratio of IC50 for WiDr NTR-ve cells to IC50 for WiDr NTRneo cells; type: functional, Homo sapiens
[8] = Stability in alpha MEM at 37 degC after 24 hrs; type: physicochemical; conditions: read-out: Stability
Procedure, shortened: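 Percent parent compound remaining, by HPLC, after holding in α-MEM with 5% fetal calf serum at 37 °C for 24 h.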

[9] = Antiproliferative activity against human wild type Skov3 NTR-ve cells after 18 hrs; type: functional, cell-based
[10] = test system: WiDr; experiment: Antiproliferative activity against human wild type WiDr NTR-ve cells after 18 hrs; type: functional, cell-based
[11] = test system: EMT6; experiment: Antiproliferative activity against mouse wild type EMT6 NTR-ve cells after 18 hrs; type: functional, cell-based; conditions: EMT6, 18 h
[12] = test system: EMT6; experiment: Selectivity ratio of IC50 for EMT6 NTR-ve cells to IC50 forEMT6 NTRpuro cells; type: functional, Mus musculus
[13] = test system: WiDr; experiment: Antiproliferative activity against human WiDr NTRneo cells after 18 hrs; type: functional, cell-based
[14] = Solubility in alpha MEM; type: physicochemical
Procedure, shortened: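 Solubility (mM) in α-MEM with 5% fetal calf serum at ambient temperature, measured by HPLC.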

SMILES	IC50 [1]	Ratio IC50 [2]	Ratio IC50 [3]	IC50 [4]	IC50 [5]	IC50 [6]	Ratio IC50 [7]	remaining at 24 h [8]	IC50 [9]	IC50 [10]	IC50 [11]	Ratio IC50 [12]	IC50 [13]	solubility [14]
COC(=O)CCNC(=O)c1cc(N(CCBr)CCBr)c([N+](=O)[O-])cc1[N+](=O)[O-]	52 µM	45	49	1.1 µM	2.3 µM	0.59 µM	47	70%	110 µM	80 µM	76 µM	149	2.1 µM	280 µM (≈ 147 µg/mL)
O=C(NO)c1cc(N(CCBr)CCBr)c([N+](=O)[O-])cc1[N+](=O)[O-]	34 µM	180	180	0.2 µM	0.31 µM	0.07 µM	92	69%	59 µM	45 µM	33 µM	500	0.39 µM	1200 µM (≈ 547 µg/mL)
O=C(NC(CO)(CO)CO)c1cc(N(CCCl)CCCl)c([N+](=O)[O-])cc1[N+](=O)[O-]	1050 µM	91	205	13 µM	4.2 µM	0.45 µM	61	97%	970 µM	700 µM	693 µM	1530	9.8 µM	1800 µM (≈ 819 µg/mL)
O=C(NCCCCN1CCOCC1)c1cc(N(CCCl)CCCl)c([N+](=O)[O-])cc1[N+](=O)[O-]	142 µM	5.9	61	25 µM	9.3 µM	7.4 µM	3	91%	447 µM	68 µM	192 µM	28	23 µM	2000 µM (≈ 985 µg/mL)
O=C(NCCCN1CCOCC1)c1cc(N(CCBr)CCBr)c([N+](=O)[O-])cc1[N+](=O)[O-]	148 µM	9.2	7.3	16 µM	34 µM	16 µM	2.4	74%	272 µM	134 µM	56 µM	3.6	57 µM	860 µM (≈ 488 µg/mL)
CS(=O)(=O)OCCN(CCCl)c1cc(C(=O)NCC(O)CO)c([N+](=O)[O-])cc1[N+](=O)[O-] (centres undefined)			286		5 µM	3.81 µM	328	74%	1380 µM	1230 µM	1210 µM	344	6 µM	2100 µM (≈ 1020 µg/mL)
O=C(NCCCn1ccnc1)c1cc(N(CCCl)CCCl)c([N+](=O)[O-])cc1[N+](=O)[O-]	174 µM	7.4	26	32 µM	18 µM	45 µM	2.9	70%	474 µM	106 µM	187 µM	41	37 µM	19000 µM (≈ 8730 µg/mL)
CC(O)CNC(=O)c1cc(N(CCCl)CCCl)c([N+](=O)[O-])cc1[N+](=O)[O-] (centres undefined)	438 µM	21	75	21 µM	9.5 µM	2.6 µM	30	107%	705 µM	586 µM	593 µM	233	19 µM	1200 µM (≈ 491 µg/mL)
O=C(O)CCNC(=O)c1cc(N(CCCl)CCCl)c([N+](=O)[O-])cc1[N+](=O)[O-]	4890 µM	9.5	11	470 µM	643 µM	424 µM	3.5		5720 µM	6390 µM	4630 µM	13	1810 µM	
NCCNC(=O)c1cc(N(CCCl)CCCl)c([N+](=O)[O-])cc1[N+](=O)[O-]	462 µM	11	69	52 µM	6.8 µM	0.37 µM	38	99%	417 µM	180 µM	124 µM	413	5.9 µM	9200 µM (≈ 3630 µg/mL)
CS(=O)(=O)OCCN(CCOS(C)(=O)=O)c1cc(C(=O)NCC(O)CO)c([N+](=O)[O-])cc1[N+](=O)[O-] (centres undefined)	237 µM	13	43	16 µM	10 µM	8 µM	17	54%	379 µM	347 µM	251 µM	31	23 µM	9000 µM (≈ 4900 µg/mL)
O=C(NCCCN1CCOCC1)c1cc(N(CCCl)CCCl)c([N+](=O)[O-])cc1[N+](=O)[O-]	348 µM	3.4	14	105 µM	55 µM	24 µM	1.9	96%	692 µM	163 µM	199 µM	8	90 µM	22000 µM (≈ 10500 µg/mL)
O=C(O)CCNC(=O)c1cc(N(CCBr)CCBr)c([N+](=O)[O-])cc1[N+](=O)[O-]	54 µM	45	12	13 µM	7.6 µM	2.4 µM	4.8		67 µM	40 µM	40 µM	17	7.6 µM	8400 µM (≈ 4300 µg/mL)
CS(=O)(=O)OCCN(CCBr)c1cc(C(=O)NO)c([N+](=O)[O-])cc1[N+](=O)[O-]	97 µM	112	115	0.9 µM	1.44 µM	0.41 µM	100	48%	146 µM	113 µM	63 µM	156	1.16 µM	1500 µM (≈ 707 µg/mL)
CN(C)CCNC(=O)c1cc(N(CCCl)CCCl)c([N+](=O)[O-])cc1[N+](=O)[O-]	89 µM	1.1	6	81 µM	44 µM	35 µM	0.9	103%	246 µM	62 µM	62 µM	1.8	66 µM	
O=C(NCCn1ccnc1)c1cc(N(CCCl)CCCl)c([N+](=O)[O-])cc1[N+](=O)[O-]	273 µM	6.6	140	46 µM	4.1 µM	2.6 µM	18	94%	438 µM	163 µM	178 µM	52	11 µM	500 µM (≈ 223 µg/mL)
CS(=O)(=O)NC(=O)c1cc(N(CCCl)CCCl)c([N+](=O)[O-])cc1[N+](=O)[O-]	328 µM	1.5	6.7	237 µM	160 µM	278 µM	5.4	100%	1040 µM	1310 µM	450 µM	2	223 µM	17000 µM (≈ 7300 µg/mL)
CS(=O)(=O)c1cc([N+](=O)[O-])c(N(CCCl)CCCl)cc1C(=O)NCC(O)CO (centres undefined)	843 µM	2.3	3.3	427 µM	745 µM	189 µM	2	106%	2320 µM	1980 µM	1200 µM	6.4	994 µM	16000 µM (≈ 7330 µg/mL)
O=C(NOCCO)c1cc(N(CCCl)CCCl)c([N+](=O)[O-])cc1[N+](=O)[O-]	750 µM	76	>90	13 µM	11 µM	6.6 µM	39	100%	> 1190 µM	895 µM	560 µM	85	25 µM	2100 µM (≈ 864 µg/mL)
CS(=O)(=O)c1cc([N+](=O)[O-])c(N(CCCl)CCCl)cc1C(N)=O	> 50 µM			> 50 µM	> 50 µM	> 50 µM		74%	> 50 µM	> 50 µM	> 50 µM		> 50 µM	60 µM (≈ 23.1 µg/mL)
